The source of these data is ChEMBL document CHEMBL1152539, “Synthesis and evaluation of bioactive naphthoquinones from the Brazilian medicinal plant, Tabebuia avellanedae” (Bioorg Med Chem, 2009).

One data set has as its system MCF7. Description: Antiproliferative activity against human MCF7 cells after 72 hrs by trypan blue exclusion assay. It is filed as functional, cell-based. To be noted: MCF7, 72 h. Summed up:
(§1)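 Cells were kept in DMEM with 10% fetal serum and exposed to four concentrations of compound for 72 h at 37 °C in humidified 5% CO₂. They were then stained with 0.25% trypan blue for 20 min, and viable cells were counted by light microscopy. IC₅₀ was derived from separate experiments run in triplicate.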

Data set [1] can be described thus: Cytotoxicity against human Raji cells assessed as cell viability at 1000 molar ratio after 48 hrs by trypan blue staining. To be noted: read-out: Activity. It is filed as cell-based. An outline of the steps: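 Raji cells were exposed for 48 h at 37 °C to n-butyric acid (4 mM), TPA (32 pmol) and test compound, as in the EBV-EA induction setup. Viability of the treated cells was then measured by trypan blue staining.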

The next data set has as its system PC-3. As to the kind of experiment: Antiproliferative activity against human PC3 cells after 72 hrs by trypan blue exclusion assay. To be noted: PC-3, 72 h. It is filed as functional, cell-based. An outline of the steps:
as §1

Another data set deals with A549. As to the kind of experiment: Antiproliferative activity against human A549 cells after 72 hrs by trypan blue exclusion assay. The note with it: A549, 72 h. The format is functional, cell-based. An outline of the steps:
as §1

The test system of data set [2] is Raji. Description: Inhibition of 12-O-tetradecanoylphorbol-13-acetate-induced EBV-early antigen activation in human Raji cells assessed as EA induction at 1000 molar ratio after 48 hrs by immunofluorescence technique relative to 12-O-tetradecanoylphorbol-13-acetate. It is filed as cell-based. The note with it: human gammaherpesvirus 4. Summed up:
(§2)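 Raji cells were incubated for 48 h at 37 °C in medium with n-butyric acid (4 mM), TPA (32 pmol) and graded amounts of test compound. Smears were stained for EBV-EA by indirect immunofluorescence, and positive cells were counted among at least 500 cells. Assays were run in triplicate. Activity was expressed relative to the n-butyric acid plus TPA control, set as 100%.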

In data set [3] the test system is Raji. As to the kind of experiment: Inhibition of 12-O-tetradecanoylphorbol-13-acetate-induced EBV-early antigen activation in human Raji cells assessed as EA induction at 500 molar ratio after 48 hrs by immunofluorescence technique relative to 12-O-tetradecanoylphorbol-13-acetate. The format is cell-based. To be noted: human gammaherpesvirus 4. Set-up: scale not given: the % may be the effect or the level left. An outline of the steps:
as §2

Data set [4] in a line: Antiproliferative activity against human Hs888Lu cells after 72 hrs by trypan blue exclusion assay. The format is cell-based. Summed up:
as §1

Data set [5] can be described thus: Antiproliferative activity against human SVCT-M12 cells after 72 hrs by trypan blue exclusion assay. The format is cell-based. The note with it: SVCT-M12, 72 h. An outline of the steps: as §1
The test system of data set [6] is Raji. Description: Inhibition of 12-O-tetradecanoylphorbol-13-acetate-induced EBV-early antigen activation in human Raji cells assessed as EA induction at 100 molar ratio after 48 hrs by immunofluorescence technique relative to 12-O-tetradecanoylphorbol-13-acetate. The format is cell-based. The note with it: human gammaherpesvirus 4. Also noted: scale not given: the % may be the effect or the level left. An outline of the steps:
as §2

The test system of data set [7] is Raji. Description: Inhibition of 12-O-tetradecanoylphorbol-13-acetate-induced EBV-early antigen activation in human Raji cells assessed as EA induction at 10 molar ratio after 48 hrs by immunofluorescence technique relative to 12-O-tetradecanoylphorbol-13-acetate. Also noted: scale not given: the % may be the effect or the level left. It is filed as cell-based. The note with it: human gammaherpesvirus 4. An outline of the steps:
as §2

Data set [8] can be described thus: Inhibition of 12-O-tetradecanoylphorbol-13-acetate-induced EBV-early antigen activation in human Raji cells after 48 hrs by immunofluorescence technique. It is filed as cell-based, human gammaherpesvirus 4. An outline of the steps:
as §2

For a further data set, the system named is Bacillus mycoides. Description: Antimicrobial activity against Bacillus mycoides ATCC 11778 after 24 hrs by broth dilution method. It is filed as functional. The note with it: ATCC 11778, 24 h. An outline of the steps:
(§3)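 Modified NCCLS broth dilution. A 50 µL aliquot of bacterial cells (10⁶/mL in 0.85% NaCl) was added to 1 mL Mueller-Hinton broth containing compound over a 0.1–100 range.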
(In broth dilution the organism is exposed to a series of concentrations in liquid medium.)

Another data set has as its system Bacillus subtilis. As to the kind of experiment: Antimicrobial activity against Bacillus subtilis NBRC3134 after 24 hrs by broth dilution method. It is filed as functional. To be noted: NBRC3134, 24 h. Summed up: as §3
The test system of the next data set is Staphylococcus aureus. As to the kind of experiment: Antimicrobial activity against Staphylococcus aureus NBRC13276 after 24 hrs by broth dilution method. The format is functional. The note with it: NBRC13276, 24 h. An outline of the steps: as §3

The structures appear in SMILES notation. Values after ≈ are worked out from the molar mass of the structure shown.

Broadly, the EC50 is the concentration at which the effect is half-maximal. Consider `CC(=O)c1cc2c(o1)C(=O)c1c(O)cccc1C2=O`, for which the IC50 with MCF7 was found to be 2.61 µM; in the data set on PC-3 it was 3 µM; in the data set with A549, 4.31 µM; in data set [8], 40.1 mol ratio/32 pmol TPA. For the same compound, the viability at 48 h, 1000 molar ratio in data set [1] came to 70%. The EA induction relative to TPA control in the data set on Raji [2] is 0%. For the same compound, the Activity in the data set with Raji [3] was 8.3%; in the data set on Raji [6] it was 27.5%; in the data set on Raji [7] it was 60.3%. Besides, the EC50 in [4] is 14.6 µM; in [5], 11.7 µM.
Consider `CC(O)c1cc2c(o1)C(=O)c1c(O)cccc1C2=O` (racemic), for which, in data set [1], the viability at 48 h, 1000 molar ratio worked out at 60%. For the same compound, the EA induction relative to TPA control in the data set with Raji [2] turned out to be 8.9%. The Activity in the data set with Raji [3] was determined as 28.4%; in the data set on Raji [6], 59%; in the data set on Raji [7], 84.6%. This compound gave an IC50 in data set [8] of 306 mol ratio/32 pmol TPA.
Take `CC1(C)CCC2=C(O1)c1ccccc1C(=O)C2=O` [LAPACHONE]: the IC50 in the data set with MCF7 was found to be 9.96 µM; with PC-3, 1.13 µM; in the data set with A549, 4.21 µM; in data set [8], 210 mol ratio/32 pmol TPA. Also, in data set [1], the viability at 48 h, 1000 molar ratio was 50%. For the same compound, the EA induction relative to TPA control in the data set with Raji [2] stood at 4.7%. The results for the Activity in the data set with Raji [3], with Raji [6] and with Raji [7] were 21.7%, 50.4% and 73.1%, respectively.
The MIC is the smallest concentration in the dilution series that meets the test's criterion for growth inhibition. On to `CC1(C)S[C@@H]2[C@H](NC(=O)Cc3ccccc3)C(=O)N2[C@H]1C(=O)O` [PENICILLIN G], for which the values for the MIC in the data set on Bacillus mycoides, against Bacillus subtilis and in the data set with Staphylococcus aureus were 1.56 µg/mL (≈ 4.67 µM), 0.39 µg/mL (≈ 1.17 µM) and 0.39 µg/mL (≈ 1.17 µM), respectively.
Regarding `COc1cc(/C=C/C(=O)CC(=O)/C=C/c2ccc(O)c(OC)c2)ccc1O` [CURCUMIN], the EA induction relative to TPA control in the data set on Raji [2] was found to be 8.9%. For the same compound, the values for the Activity with Raji [3], in the data set with Raji [6] and in the data set with Raji [7] were 40.3%, 74.5% and 95.8%, respectively. This compound registered an IC50 in [8] of 345 mol ratio/32 pmol TPA.
